{"source": "paper PMC6831891", "about": "(Molecular Therapy. Nucleic Acids, 2019)", "key": {"[1]": {"tested_on": "S. pyogenes strain 591 (M49)", "experiment": "G. mellonella infection model", "assay_type": "in vivo, Galleria mellonella", "summary_of_the_method": "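Wax moth larvae (150–200 mg) injected into the hemocoel, between the last two pro-leg pairs, with 1–3 × 10^6 CFU/larva. Inoculum was grown overnight in THY, washed twice and resuspended in 0.9% NaCl. Test compound (4 nmol/larva) injected 30 min post-infection; 0.9% NaCl served as mock. Survival recorded daily over 7 days.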"}, "[2]": {"tested_on": "S. pyogenes M49 strain 591", "experiment": "Bacterial kill assay", "assay_type": "cell-based, Streptococcus pyogenes", "details": "for Reduction of CFU per milliliter: concentration range 1 to 10 μM, n = 3; for Reduction of CFU per milliliter / Clearance six hours following treatment / Reduction of bacterial counts by scPNA / Reduction of bacterial counts by scPNAs in kill assay: 6 h; for Clearance six hours following treatment: 5 μM or 10 μM; for log CFU reduction: six hours following treatment; for Reduction of bacterial counts by scPNA: 10 μM scPNA, n = 5; for Reduction of bacterial counts by scPNAs in kill assay: up to 5 μM scPNA", "summary_of_the_method": "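S. pyogenes overnight cultures diluted in PBS/BHI (7/2) to about 2 × 10^5 CFU/mL. Test compound added to 1–10 μM final, with water as mock. Incubated 6 h at 37°C while rotating at 7 rpm. Dilutions plated on THY agar, and CFU counted after overnight growth at 37°C under 5% CO2/20% O2. Initial screen used two biological replicates; later experiments used at least three.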"}, "[3]": {"tested_on": "S. pyogenes M1 strain AP1", "experiment": "Bacterial kill assay, strain AP1", "assay_type": "cell-based, Streptococcus pyogenes", "details": "6 h (data not shown; Figure 3B cited)", "summary_of_the_method": "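Overnight THY cultures (37°C, 5% CO2/20% O2) diluted in PBS/BHI (7/2) to about 2 × 10^5 CFU/mL. About 10^5 CFU were exposed to CPP-PNA conjugates at 1–10 μM final, with 5 μM used in the isolate comparison; water was the mock. Incubation 6 h at 37°C, rotating at 7 rpm. Viable counts came from plating dilutions on THY agar, compared with the untreated control.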"}, "[4]": {"tested_on": "gyrA mRNA", "assay_type": "cell-based, Streptococcus pyogenes", "details": "2 μM CPP-PNA, 6 h, 10^7 CFU/mL in THY; normalised to 5S RNA gene, 2^-ΔΔct; n = 3"}}}
{"molecule": "C[C@H]1COc2c(N3CCN(C)CC3)c(F)cc3c(=O)c(C(=O)O)cn1c23", "note": "[levofloxacin, reference compound]", "values": [{"measurement": "Survival of infected larvae", "setting": "[1]; 1 μg levofloxacin alone, untreated infected larvae 20%, n = 30 larvae per group", "value": 46, "unit": "%"}]}
{"molecule": "Dansyl-G-C-ELALE LALEALEAALELA [ELA-anti-gyrA PNA]", "values": [{"measurement": "Reduction of CFU per milliliter", "setting": "[2]", "value": "no reduction"}]}
{"molecule": "KKKKKKKK [K8-anti-gyrA PNA]", "values": [{"measurement": "Clearance six hours following treatment", "setting": "[2]", "value": "no clearance was achieved"}, {"measurement": "log CFU reduction", "setting": "[2]; 5 μM", "value": "three"}, {"measurement": "log CFU reduction", "setting": "[2]; 10 μM", "value": "four"}, {"measurement": "Antimicrobial effect in AP1", "setting": "[3]", "value": "did not show any antimicrobial effect"}, {"measurement": "gyrA mRNA level relative to mock-treated bacteria", "setting": "[4]", "value": 60, "unit": "%"}]}
{"molecule": "KKKKKKKK [K8-anti-gyrA scPNA]", "values": [{"measurement": "Reduction of bacterial counts by scPNA", "setting": "[2]", "value": "significant reduction"}, {"measurement": "Reduction of bacterial counts by scPNAs in kill assay", "setting": "[2]", "value": "did not lead to the reduction of bacterial counts"}]}
{"molecule": "LLIILRRRIRKQAHAHSK [mVE-cadherin-anti-gyrA PNA]", "values": [{"measurement": "Reduction of CFU per milliliter", "setting": "[2]", "value": "no reduction"}]}
{"molecule": "RQIKIWFQNRRMKWKK [Ant-anti-gyrA PNA]", "values": [{"measurement": "Reduction of CFU per milliliter", "setting": "[2]", "value": "no reduction"}]}
{"molecule": "RXRRXRRXRRXRXB [(RXR)4XB-anti-gyrA PNA]", "values": [{"measurement": "Clearance six hours following treatment", "setting": "[2]", "value": "no clearance was achieved"}, {"measurement": "log CFU reduction", "setting": "[2]; 5 μM", "value": "three"}, {"measurement": "log CFU reduction", "setting": "[2]; 10 μM", "value": "four"}, {"measurement": "gyrA mRNA level relative to mock-treated bacteria", "setting": "[4]", "value": 56, "unit": "%"}, {"measurement": "Effect on larvae survival relative to the other active conjugates", "setting": "[1]; 4 nmol/larva, 7 days", "value": "lower compared with the other conjugates"}]}
{"molecule": "RXRRXRRXRRXRXB [(RXR)4XB-anti-gyrA scPNA]", "values": [{"measurement": "Reduction of bacterial counts by scPNA", "setting": "[2]", "value": "significant reduction"}, {"measurement": "Reduction of bacterial counts by scPNAs in kill assay", "setting": "[2]", "value": "did not lead to the reduction of bacterial counts"}]}
